According to ChEMBL document CHEMBL1139299, “Facilitated phospholipid translocation in vesicles and nucleated cells using synthetic small molecule scramblases” (Bioorg Med Chem, 2009):

How the values were obtained:
Format in all cases: functional
[1] = tested on: PC-3; test: Cytotoxicity against human PC3 cells by MTT assay; conditions: read-out: LD50 (the source's name)
Outline: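 PC3 cells grown in Ham's F-12K with 10% FBS were seeded at ≥5 × 10^4 cells/mL, dosed from DMSO stock for 24 h, then given fresh growth medium plus MTT for 4 h. SDS in 0.01 M HCl was added for 18 h at 37°C, 5% CO2. A570 was read. % living cells was calculated against a no-cell blank and a DMSO-only control, and LD50 was reported.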

[2] = tested on: Jurkat; test: Cytotoxicity against human Jurkat cells by MTT assay; conditions: read-out: LD50 (the source's name)
Outline: (§1)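 Cells (Jurkat and LNCaP grown in RPMI with 10% FBS) were seeded at ≥5 × 10^4 cells/mL, dosed from DMSO stock for 24 h, then given fresh medium plus MTT (Jurkat pelleted first). After 4 h, SDS in 0.01 M HCl was added for 18 h at 37°C. A570 was read. % living cells was calculated against a no-cell blank and a DMSO-only control, and LD50 was reported.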

[3] = tested on: LNCaP; test: Cytotoxicity against human LNCAP cells by MTT assay; conditions: read-out: LD50 (the source's name); outline: as §1
[4] = tested on: PC-3; test: Induction of endogenous phospholipidserine distribution in human PC3 cells at 100 uM by Annexin-V-FITC
Outline: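 PC3 cells detached with trypsin at 90% confluency and resuspended in TES buffer (5 mM TES, 100 mM NaCl, pH 7.4) at 1 × 10^5 cells/mL. Scramblase added from DMSO stock, 100 μM final, 2 h at 37°C, 5% CO2. Pelleted, resuspended in binding buffer, stained 15 min at 37°C with Annexin V-FITC plus 7AAD (500 ng/mL) to exclude necrotic cells. Annexin-positive fraction read by flow cytometry; three independent experiments.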

Row | SMILES | CC50 [1] | CC50 [2] | CC50 [3] | Activity [4]
1 | Cc1ccc(S(=O)(=O)NCCN(CCNC(=O)Nc2ccc(Cl)cc2)CCNS(=O)(=O)c2ccc(C)cc2)cc1 | > 100 µM | > 100 µM | > 100 µM | 
2 | Cc1ccc(S(=O)(=O)NCCN(CCNC(=O)Nc2ccc(C#N)cc2)CCNS(=O)(=O)c2ccc(C)cc2)cc1 | > 100 µM | > 100 µM | > 100 µM | 
3 | Cc1ccc(NC(=O)NCCN(CCNS(=O)(=O)c2ccc(C)cc2)CCNS(=O)(=O)c2ccc(C)cc2)cc1 | > 100 µM | > 100 µM | > 100 µM | 
4 | Cc1ccc(S(=O)(=O)NCCN(CCNC(=O)Nc2ccccc2)CCNS(=O)(=O)c2ccc(C)cc2)cc1 | > 100 µM | > 100 µM | > 100 µM | < 5%
5 | Cc1ccc(S(=O)(=O)NCCN(CCNC(=O)Nc2ccc(Oc3ccccc3)cc2)CCNS(=O)(=O)c2ccc(C)cc2)cc1 | > 100 µM | > 100 µM | > 100 µM | 
6 | Cc1ccc(S(=O)(=O)NCCN(CCNC(=O)[C@H](N)Cc2ccccc2)CCNS(=O)(=O)c2ccc(C)cc2)cc1 | 15 µM | 25 µM | 40 µM | 
7 | Cc1ccc(S(=O)(=O)NCCN(CCNC(=O)Nc2ccc(Br)cc2)CCNS(=O)(=O)c2ccc(C)cc2)cc1 | > 100 µM | > 100 µM | > 100 µM | 
8 | Cc1ccc(S(=O)(=O)NCCN(CCNC(=S)Nc2ccc(Cl)cc2)CCNS(=O)(=O)c2ccc(C)cc2)cc1 | 25 µM | 15 µM | 15 µM | 
9 | Cc1ccc(S(=O)(=O)NCCN(CCNC(=O)Nc2ccc(C(C)(C)C)cc2)CCNS(=O)(=O)c2ccc(C)cc2)cc1 | > 100 µM | > 100 µM | > 100 µM | 
10 | Cc1ccc(S(=O)(=O)NCCN(CCNC(=O)Nc2ccc(OC(F)(F)F)cc2)CCNS(=O)(=O)c2ccc(C)cc2)cc1 | > 100 µM | > 100 µM | > 100 µM | 
11 | COc1ccc(NC(=O)NCCN(CCNS(=O)(=O)c2ccc(C)cc2)CCNS(=O)(=O)c2ccc(C)cc2)cc1 | > 100 µM | > 100 µM | > 100 µM | 
12 | Cc1ccc(S(=O)(=O)NCCN(CCNCc2ccccc2)CCNS(=O)(=O)c2ccc(C)cc2)cc1 | 25 µM | 25 µM | 40 µM | 
13 | Cc1ccc(S(=O)(=O)NCCN(CCNC(=O)Nc2ccc(C(F)(F)F)cc2)CCNS(=O)(=O)c2ccc(C)cc2)cc1 | > 100 µM | > 100 µM | > 100 µM | 
14 | Cc1ccc(S(=O)(=O)NCCN(CCNC(=O)Nc2ccc(C(C)C)cc2)CCNS(=O)(=O)c2ccc(C)cc2)cc1 | > 100 µM | > 100 µM | > 100 µM | < 5%
15 | Cc1ccc(S(=O)(=O)NCCN(CCNC(=O)Nc2ccc([N+](=O)[O-])cc2)CCNS(=O)(=O)c2ccc(C)cc2)cc1 | > 100 µM | > 100 µM | > 100 µM | < 5%
16 | CC(=O)c1ccc(NC(=O)NCCN(CCNS(=O)(=O)c2ccc(C)cc2)CCNS(=O)(=O)c2ccc(C)cc2)cc1 | > 100 µM | > 100 µM | > 100 µM | 
